Experimental data from publication PMC2846993 (Biochimica et biophysica acta, 2010).
Where “and” joins values, the source holds several entries; their conditions need not be identical. Identical values can stand only once.

How the values were obtained:
[1] = biological target: T1, Glu^1-Pg activation by uPA (Homo sapiens, UniProt P00747); experiment: uPA-catalyzed Pg activation, chromogenic substrate S-2251; type: biochemical; settings: 1 mM 6-AHA
Glu^1-Pg = settings: saturating amounts of 6-AHA, Cl^−-containing buffer; ref [14],[19],[20]; cited from earlier work
[2] = biological target: T1, Glu^1-Pg activation by uPA; settings: 6-AHA, acetate buffer; ref [34]; cited from earlier work
[3] = biological target: Wild type (wt) human Glu^1-Pg (plasminogen) (human); experiment: SPR
[4] = biological target: Glu^1-Pg activation by SK (Homo sapiens, UniProt P00747); experiment: SK-mediated; type: biochemical, human Glu^1-Pg; SK from Streptococcus equisimilis
[5] = Sedimentation equilibrium / self-association; type: physicochemical; settings: PAM 22 μM, 20 °C, representative scan at 15,000 rpm
Method in brief: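 Test protein at 22 μM final in 10 mM HEPES/100 mM NaCl, pH 7.4, at 20 °C. Centrifuged at 10,000 and 15,000 rpm. Apparent molecular weight came from a global fit of three scans at both speeds. Radius vs absorbance was simulated for the purely monomeric protein.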

T1 sequence (P00747 20-810 limits assumed): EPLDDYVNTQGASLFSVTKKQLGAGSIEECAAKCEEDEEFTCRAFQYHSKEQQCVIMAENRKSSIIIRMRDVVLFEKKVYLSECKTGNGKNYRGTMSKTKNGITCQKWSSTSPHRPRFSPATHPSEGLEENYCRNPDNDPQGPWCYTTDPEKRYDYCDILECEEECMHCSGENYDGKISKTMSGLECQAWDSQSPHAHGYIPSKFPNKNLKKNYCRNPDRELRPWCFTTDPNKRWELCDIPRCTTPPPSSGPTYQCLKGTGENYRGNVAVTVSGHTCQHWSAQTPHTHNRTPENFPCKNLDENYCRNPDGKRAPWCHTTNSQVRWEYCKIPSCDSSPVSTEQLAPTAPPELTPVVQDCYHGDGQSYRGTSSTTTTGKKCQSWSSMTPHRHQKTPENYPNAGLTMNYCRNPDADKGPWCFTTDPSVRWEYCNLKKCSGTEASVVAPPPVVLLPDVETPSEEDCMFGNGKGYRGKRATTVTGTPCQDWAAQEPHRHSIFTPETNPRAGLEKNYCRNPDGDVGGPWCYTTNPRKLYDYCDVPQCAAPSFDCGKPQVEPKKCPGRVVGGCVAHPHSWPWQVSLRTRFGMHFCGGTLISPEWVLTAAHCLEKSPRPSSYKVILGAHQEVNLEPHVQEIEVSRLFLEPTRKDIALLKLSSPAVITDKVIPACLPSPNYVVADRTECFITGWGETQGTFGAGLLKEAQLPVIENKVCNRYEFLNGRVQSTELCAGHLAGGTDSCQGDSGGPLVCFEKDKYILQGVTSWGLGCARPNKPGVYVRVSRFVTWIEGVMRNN

Molecule | Kd [3] | koff [3] [s⁻¹] | kon [3] [M⁻¹ s⁻¹] | also measured
NCCCCCC(=O)O [6-AHA, 6-aminohexanoic acid] |  |  |  | rate enhancement of uPA-catalyzed Pm generation ([1]; Cl^− buffer (data not shown)): 2.2 fold; rate enhancement of uPA-catalyzed Pm generation ([1]; acetate buffer (data not shown)): 1.1 fold; decrease in sedimentation coefficient (S°20,w) of Pg (Glu^1-Pg): approximately 1 unit; increase in Pg conversion by uPA [2]: 1.2 fold
K^98A/K^111A PAM (KK-PAM) (from UniProt P49054 30-384) (natural protein) | 38 nM and 44 nM | 0.0095 | 250000 | 
K^98A/R^101A/H^102A/E^104A/K^111A PAM (KRHEK-PAM) (from UniProt P49054 30-384) (natural protein) | 50 nM | 0.017 | 340000 | 
R^101A/H^102A PAM (RH-PAM) (from UniProt P49054 30-384) (natural protein) | 424 nM and 731 nM | 0.014 | 33000 | 
Wt-PAM (Pg-binding group A streptococcal M-like protein, GAS strain NS13) (from UniProt P49054 30-384) (natural protein) | 23 nM and 33 nM | 0.0079 | 340000 | 
wt-PAM: Pg-binding group A streptococcal M-like protein, GAS strain NS13, full-length wild type (VEKLTADAELQRLKNERHEEAELERLKSEY) |  |  |  | increase in SK-mediated Pg activation rate ([4]; 20 nM PAM, Pg 80 nM, equimolar SK, 10 mM HEPES/100 mM NaCl, pH 7.4): 3.6 fold; enhancement in Pg conversion rate by SK ([4]; 500 nM PAM, Cl^− buffer (data not shown)): 220 fold; apparent molecular weight (Mw,app), self-association [5]: 71600
